The values below come from ChEMBL document CHEMBL1126627, “Synthesis and anti-HIV evaluation of D4T and D4T 5'-monophosphate prodrugs” (J Med Chem, 1993).

Data set [1] concerns CEM-c113. The data set is described as follows: Effective concentration that reduces HIV-induced cytopathic effect by 50% was determined by MTT assay. The class given is functional, cell-based. To be noted: Homo sapiens. An outline of the steps: (§1)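 CEM-Cl13 T-lymphoblastoid cells in RPMI 1640 with 5% heat-inactivated FCS at 37 °C, 5% CO2. Wells seeded with 10000 cells and given compound dilutions in triplicate (DMF stock diluted in water, at most 0.1% DMF final). Infected with HIV-1 LAV-Bru cell-free supernatant at 50-250 times the minimal infecting dose, cultured 7 days. MTT viability read at 540 nm. EC50 is the dose giving 50% protection from CPE. SI is IC50/EC50.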

Data set [2] relates to CEM-c113. Briefly: Antiviral activity measured in lymphocytic cell line (CEM-C113) infected with HIV-1 cell free supernatants. The class given is functional, cell-based. To be noted: Homo sapiens. An outline of the steps:
as §1

Data set [3] is described as follows: Selectivity index expressed as ratio of IC50 (CEM-C113) to EC50 from MTT assay. It counts as functional. In outline: as §1
Data set [4] is described as follows: Half-life estimated in human plasma. The class given is ADME. In outline:
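Compounds incubated in human plasma. Breakdown followed by TLC separation, and half-life estimated from this.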

For data set [5], the target named is Human immunodeficiency virus type 1 reverse transcriptase (Human immunodeficiency virus 1) (UniProt Q72547). The data set is described as follows: Selectivity index expressed as ratio of IC50 (CEM-C113) to EC50 from RT assay. In outline:
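HIV-1 LAV-Bru cell-free supernatant used to infect CEM-Cl13 cells (10000/well, triplicate compound dilutions, 7-day culture). EC50 is 50% reduction of RT activity. SI is the ratio of the mock-infected MTT IC50 to this EC50.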

Data set [6] can be described thus: Selectivity index expressed as ratio of IC50 (CEM-C113) to EC50 from MTT assay; inactive. It counts as functional. An outline of the steps: as §1

Activity calls are given as the source filed them. The rule behind the calls is not given here. Some results are limits rather than exact numbers.

`Cc1cn(C2C=CC(COP(=O)(OCCC#N)OCC3C=CC(n4cc(C)c(=O)[nH]c4=O)O3)O2)c(=O)[nH]c1=O` (centres undefined) showed an EC50 in data set [1] of 1 µM. For the same compound, half-maximal inhibition in data set [2] (IC50) required 17 µM. In data set [3], the Selectivity index is 17. In addition, the half-life in data set [4] is 12 h.
For `Cc1cn([C@H]2C[C@H](N=[N+]=[N-])[C@@H](CO)O2)c(=O)[nH]c1=O` [ZIDOVUDINE], the Selectivity index in data set [5] amounted to 2000; in data set [3], 3330. In data set [1], this compound showed an EC50 of 0.006 µM. Further, the IC50 in data set [2] stood at 20 µM.
In the same order, the values of `Cc1cn([C@H]2C=C[C@@H](CO)O2)c(=O)[nH]c1=O` [STAVUDINE] are 200, 125, 0.08 µM and 10 µM.
As to `Cc1cn(C2C=CC(COP(=O)(O)OCC3C=CC(n4cc(C)c(=O)[nH]c4=O)O3)O2)c(=O)[nH]c1=O` (centres undefined), the values for the Selectivity index in data set [5] and in data set [3] were 2000 and 5000, respectively. In addition, a half-maximal effect in data set [1] (EC50) was put at 0.02 µM. In data set [2], this compound gave an IC50 of 100 µM. In addition, the half-life in data set [4] is over 24 h.
In the same order, the values of `CCCCCCCCCCCCCCCC(=O)OCC1C=CC(n2cc(C)c(=O)[nH]c2=O)O1` (centres undefined) are 50, 40, 0.1 µM, 4 µM and 4 h.
Consider `CCCCCCCCCCCCCCCCOC(=O)OCC1C=CC(n2cc(C)c(=O)[nH]c2=O)O1` (centres undefined), for which the EC50 in data set [1] is 0.3 µM. Besides, the IC50 in data set [2] is over 20 µM. Further, the Selectivity index in data set [3] is over 66. The half-life in data set [4] was over 24 h.
In the same order, the values of `CCCCCCCCCCCCCCCCOP(=O)(OCCC#N)OCC1C=CC(n2cc(C)c(=O)[nH]c2=O)O1` (centres undefined) are 4.3 µM, 17 µM, 4 and 12 h.
For `CCCCCCCCCCCCCCCCOP(=O)(O)OCC1C=CC(n2cc(C)c(=O)[nH]c2=O)O1` (centres undefined), the Selectivity index amounted to 50 in data set [5] and 83 in data set [3]. In addition, the EC50 in data set [1] turned out to be 0.12 µM. Moreover, half-maximal inhibition in data set [2] (IC50) required 10 µM. For the same compound, the half-life in data set [4] was over 24 h.
In turn, `CCCCCCCCCCCCCCCCNC(=O)OCC1C=CC(n2cc(C)c(=O)[nH]c2=O)O1` (centres undefined) displayed an EC50 in data set [1] of over 20 µM. For the same compound, the Selectivity index result in data set [6] is “inactive”. In addition, the IC50 in data set [2] is over 20 µM. Moreover, the half-life in data set [4] was over 24 h.
